In ChEMBL document CHEMBL1149892, “Structure-antifungal activity relationship of His-Phe-Arg-Trp-Gly-Lys-Pro-Val-NH2 and analogues” (2008):

Experiments:
Assay type in all cases: functional
Candida albicans [1] = assay: Antifungal activity against Candida albicans 10231 at 100 uM after 24hrs relative to amphotericin B
Summary of the method: (§1)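 Broth microdilution in RPMI-1640. Peptides come from DMSO stocks, final DMSO ≤2%, at final 200 and 100 μM. Inoculum is 1–5 × 10^3 CFU/mL from strains grown 24 h at 35 °C on Sabouraud-chloramphenicol agar. […] Growth control carries matched DMSO; amphotericin B defines 100% inhibition. Run in duplicate.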

Candida tropicalis [2] = assay: Antifungal activity against Candida tropicalis C 131 at 200 uM after 24 hrs relative to amphotericin B; summary of the method: as §1
Candida tropicalis [3] = assay: Antifungal activity against Candida tropicalis C 131 at 100 uM after 24 hrs relative to amphotericin B; summary of the method: as §1
Cryptococcus neoformans [4] = assay: Antifungal activity against Cryptococcus neoformans ATCC 32264 at 25 uM after 48 hrs relative to amphotericin B; details: ATCC 32264, 48 h
Summary of the method: (§2)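 Microplate assay in RPMI-1640 with DMSO-dissolved peptide, final DMSO ≤2%. Inoculum is 1–5 × 10^3 CFU/mL from slants grown 24 h at 35 °C. Plates are held 48 h at 35 °C in a moist, dark chamber and read at OD405. Inhibition is taken against a DMSO-matched growth control after sterility-well subtraction; amphotericin B is set as 100%. Duplicate determinations.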

Cryptococcus neoformans [5] = assay: Antifungal activity against Cryptococcus neoformans ATCC 32264 at 12.5 uM after 48 hrs relative to amphotericin B; details: ATCC 32264, 48 h; summary of the method: as §2
Cryptococcus neoformans [6] = assay: Antifungal activity against Cryptococcus neoformans ATCC 32264 at 6.25 uM after 48 hrs relative to amphotericin B; details: ATCC 32264, 48 h; summary of the method: as §2
Cryptococcus neoformans [7] = assay: Antifungal activity against Cryptococcus neoformans ATCC 32264 at 3.25 uM after 48 hrs relative to amphotericin B; details: ATCC 32264, 48 h; summary of the method: as §2
Cryptococcus neoformans [8] = assay: Antifungal activity against Cryptococcus neoformans ATCC 32264 at 1.62 uM after 48 hrs relative to amphotericin B; details: ATCC 32264, 48 h; summary of the method: as §2
Cryptococcus neoformans [9] = assay: Antifungal activity against Cryptococcus neoformans ATCC 32264 at 0.81uM after 48 hrs relative to amphotericin B; details: ATCC 32264, 48 h; summary of the method: as §2
Cryptococcus neoformans [10] = assay: Antifungal activity against Cryptococcus neoformans ATCC 32264 at 0.40 uM after 48 hrs relative to amphotericin B; details: ATCC 32264, 48 h; summary of the method: as §2
Cryptococcus neoformans [11] = assay: Antifungal activity against Cryptococcus neoformans ATCC 32264 at 200 uM after 48 hrs relative to amphotericin B; details: ATCC 32264, 48 h; summary of the method: as §2
Cryptococcus neoformans [12] = assay: Antifungal activity against Cryptococcus neoformans ATCC 32264 at 100 uM after 48 hrs relative to amphotericin B; details: ATCC 32264, 48 h; summary of the method: as §2
Candida albicans [13] = assay: Antifungal activity against Candida albicans 10231 at 200 uM after 24 hrs relative to amphotericin B; summary of the method: as §1
Cryptococcus neoformans [14] = assay: Antifungal activity against Cryptococcus neoformans ATCC 32264 at 50 uM after 48 hrs relative to amphotericin B; details: ATCC 32264, 48 h; summary of the method: as §2

Substance | inhibition at 100 µM (Candida albicans [1]) | inhibition at 200 µM (Candida tropicalis [2]) | inhibition at 100 µM (Candida tropicalis [3]) | inhibition at 25 µM (Cryptococcus neoformans [4]) | inhibition at 12.5 µM (Cryptococcus neoformans [5]) | inhibition at 6.25 µM (Cryptococcus neoformans [6]) | inhibition at 3.25 µM (Cryptococcus neoformans [7]) | inhibition at 1.62 µM (Cryptococcus neoformans [8]) | inhibition at 0.81 µM (Cryptococcus neoformans [9]) | inhibition at 0.4 µM (Cryptococcus neoformans [10]) | inhibition at 200 µM (Cryptococcus neoformans [11]) | inhibition at 100 µM (Cryptococcus neoformans [12]) | inhibition at 200 µM (Candida albicans [13]) | inhibition at 50 µM (Cryptococcus neoformans [14])
H-HFKWGKFV-NH2 | 0% | 22% | 0% | 0% | 0% | 0% | 0% | 0% | 0% | 0% | 97% | 38% | 72% | –
H-HFKWGKYV-NH2 | 0% | 0% | 0% | 49% | 40% | 31% | 36% | 33% | 31% | 26% | 83% | 50% | 15% | 50%
H-HFRWGKFV-NH2 | 5% | 19% | 9% | 2% | 0% | 0% | 0% | 0% | 0% | 0% | 77% | 15% | 61% | 15%
H-HFRWGKPV-NH2 | 0% | 0% | 0% | 0% | 0% | 0% | 0% | 0% | 0% | 0% | 24% | 9% | 0% | 0%
H-HFRWGKYV-NH2 | 0% | 21% | 0% | 41% | 28% | 24% | 10% | 6% | 0% | 0% | 99% | 58% | 43% | 56%
H-HFRWGRFV-NH2 | 1% | 64% | 1% | 26% | 26% | 18% | 12% | 11% | 10% | 7% | 94% | 72% | 80% | 67%
H-HYKWGKFV-NH2 | 0% | 1% | 0% | 38% | 34% | 0% | 0% | 0% | 0% | 0% | 41% | 25% | 0% | 43%
H-HYKWGKYV-NH2 | 0% | 3% | 0% | 22% | 19% | 10% | – | – | – | – | 63% | 42% | 0% | 39%
H-HYKWGRFV-NH2 | 0% | 23% | 0% | – | – | 19% | 17% | 21% | 2% | 0% | 89% | 47% | 11% | –
H-HYRWGKFV-NH2 | 0% | 1% | 0% | 24% | 21% | 16% | 16% | 5% | 0% | 0% | 35% | 21% | 10% | 37%
